Publication PMC9061098 (RSC Advances, 2019)
Peptide text beside a SMILES is read from it.

Legend:
Experiment in all cases: MIC/MBC microdilution assay
E. coli ATCC 43827 = format: cell-based, Escherichia coli; conditions: n = 2; for Antibacterial activity, MIC: microdilution, 24 h at 37 °C, absorbance 620 nm; for Antibacterial activity, MBC: plated on MHA, overnight 37 °C
Procedure, shortened: (§1)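 Broth microdilution: 90 µL peptide (200, 100, 50, 25, 12.5 and 6.2 µg mL-1 as added) plus 10 µL inoculum (5 × 10^6 CFU mL-1 as added). Incubation 24 h at 37 °C; growth read as absorbance at 620 nm. For MBC, wells with no visible growth were loop-sampled, spread on MHA and incubated overnight at 37 °C. Run twice (n = 2).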

P. aeruginosa ATCC 27853 = format: cell-based, Pseudomonas aeruginosa; conditions: n = 2; for Antibacterial activity, MIC: microdilution, 24 h at 37 °C, absorbance 620 nm; for Antibacterial activity, MBC: plated on MHA, overnight 37 °C
Procedure, shortened: as §1

E. faecalis ATCC 29212 = format: cell-based, Enterococcus faecalis; conditions: n = 2; for Antibacterial activity, MIC: microdilution, 24 h at 37 °C, absorbance 620 nm; for Antibacterial activity, MBC: plated on MHA, overnight 37 °C
Procedure, shortened: as §1

S. aureus ATCC 25923 = format: cell-based, Staphylococcus aureus; conditions: n = 2; for Antibacterial activity, MIC: microdilution, 24 h at 37 °C, absorbance 620 nm; for Antibacterial activity, MBC: plated on MHA, overnight 37 °C
Procedure, shortened: as §1

E. coli ATCC 11775 = format: cell-based, Escherichia coli; conditions: n = 2
Procedure, shortened: as §1

E. coli ATCC 25922 = format: cell-based, Escherichia coli; conditions: n = 2
Procedure, shortened: as §1

[1] = microdilution, 24 h at 37 °C, absorbance 620 nm

Row | Antibacterial activity, MIC (E. coli ATCC 43827) [µM] | Antibacterial activity, MIC (P. aeruginosa ATCC 27853) [µM] | Antibacterial activity, MIC (E. faecalis ATCC 29212) [µM] | Antibacterial activity, MIC (S. aureus ATCC 25923) [µM] | Antibacterial activity, MIC (E. coli ATCC 11775; [1]) [µM] | Antibacterial activity, MIC (E. coli ATCC 25922; [1]) [µM] | SMILES | Antibacterial activity, MBC (E. coli ATCC 43827) [µM] | Antibacterial activity, MBC (P. aeruginosa ATCC 27853) [µM] | Antibacterial activity, MBC (E. faecalis ATCC 29212) [µM] | Antibacterial activity, MBC (S. aureus ATCC 25923) [µM] | Antibacterial activity, MBC (E. coli ATCC 11775; plated on MHA, overnight 37 °C) [µM] | Antibacterial activity, MBC (E. coli ATCC 25922; plated on MHA, overnight 37 °C) [µM]
1 | 102 | 203 | > 203 | 203 | – | – | N=C(N)NCCC[C@H](NC(=O)[C@H](Cc1c[nH]c2ccccc12)NC(=O)[C@H](CCC(N)=O)NC(=O)[C@H](Cc1c[nH]c2ccccc12)NC(=O)[C@H](CCCNC(=N)N)NC(=O)[C@@H](N)CCCNC(=N)N)C(N)=O [LfcinB (20–25)] (H-RRWQWR-NH2) | 203 | > 203 | > 203 | > 203 | – | –
2 | 17 | 67 | 67 | 135 | 17 | 17 | N=C(N)NCCC[C@H](NC(=O)[C@H](Cc1c[nH]c2ccccc12)NC(=O)[C@H](CCC(N)=O)NC(=O)[C@H](Cc1c[nH]c2ccccc12)NC(=O)[C@H](CCCNC(=N)N)NC(=O)[C@H](Cc1c[nH]c2ccccc12)NC(=O)[C@H](CCC(N)=O)NC(=O)[C@H](Cc1c[nH]c2ccccc12)NC(=O)[C@@H](N)CCCNC(=N)N)C(N)=O [LfcinB (21–25)Pal] (H-RWQWRWQWR-NH2) | 67 | 135 | 67 | > 135 | 17 | 34
3 | 65 | > 130 | > 130 | 130 | – | – | CSCC[C@H](NC(=O)[C@H](CCCNC(=N)N)NC(=O)[C@H](Cc1c[nH]c2ccccc12)NC(=O)[C@H](CCC(N)=O)NC(=O)[C@H](Cc1c[nH]c2ccccc12)NC(=O)[C@H](CCCNC(=N)N)NC(=O)[C@@H](N)CCCNC(=N)N)C(=O)N[C@@H](CCCCN)C(=O)N[C@@H](CCCCN)C(=O)N[C@@H](CC(C)C)C(=O)NCC(N)=O [LfcinB (20–30)] (H-RRWQWRMKKLG-NH2) | 130 | > 130 | > 130 | > 130 | – | –

Row | SMILES | Antibacterial activity, MIC (E. coli ATCC 43827) [µM] | Antibacterial activity, MIC (P. aeruginosa ATCC 27853) [µM] | Antibacterial activity, MIC (E. faecalis ATCC 29212) [µM] | Antibacterial activity, MIC (S. aureus ATCC 25923) [µM] | Antibacterial activity, MIC (E. coli ATCC 11775; [1]) [µM] | Antibacterial activity, MIC (E. coli ATCC 25922; [1]) [µM] | Antibacterial activity, MBC (E. coli ATCC 43827) [µM] | Antibacterial activity, MBC (P. aeruginosa ATCC 27853) [µM] | Antibacterial activity, MBC (E. faecalis ATCC 29212) [µM] | Antibacterial activity, MBC (S. aureus ATCC 25923) [µM] | Antibacterial activity, MBC (E. coli ATCC 11775; plated on MHA, overnight 37 °C) [µM] | Antibacterial activity, MBC (E. coli ATCC 25922; plated on MHA, overnight 37 °C) [µM]
4 | CSCC[C@H](NC(=O)[C@H](CCCNC(=N)N)NC(=O)[C@H](Cc1c[nH]c2ccccc12)NC(=O)[C@H](CCC(N)=O)NC(=O)[C@H](Cc1c[nH]c2ccccc12)NC(=O)[C@H](CCCNC(=N)N)NC(=O)[C@H](CCCNC(=N)N)NC(=O)[C@H](C)NC(=O)[C@H](CCCCN)NC(=O)[C@@H](N)Cc1ccccc1)C(=O)N[C@@H](CCCCN)C(=O)N[C@@H](CCCCN)C(=O)N[C@@H](CC(C)C)C(=O)NCC(=O)N[C@@H](C)C(N)=O [[Ala^19]-LfcinB (17–31)] | 102 | 102 | > 102 | > 102 | – | – | > 102 | > 102 | > 102 | > 102 | – | –
